Experimental data gathered from unrelated publications.
Read-out: cell growth or viability

Structure (SMILES) | cell line | assay | setting | IC50
CC1=C(O)C(=O)C=C2C1=CC=C1[C@@]2(C)CC[C@@]2(C)[C@@H]3C[C@](C)(C(=O)OCCCn4ccc5ccccc54)CC[C@]3(C)CC[C@]12C | MGC-803 | MTT | 48 h | 1090 nM
CC1(C)[C@@H](O)CC[C@]2(C)[C@H]3C(=O)C=C4[C@@H]5C[C@@](C)(C(=O)O)CC[C@]5(C)CC[C@@]4(C)[C@]3(C)CC[C@@H]12 | ECa-109 | MTT | 48 h | 19000 nM
CC(=O)O[C@@]12CO[C@@H]1C[C@H](O)[C@@]1(C)C(=O)[C@H](O)C3=C(C)[C@@H](OC(=O)[C@H](O)[C@@H](NC(=O)OC(C)(C)C)c4ccccc4)C[C@@](O)([C@@H](OC(=O)c4ccccc4)[C@H]21)C3(C)C | PC-12 | MTT | – | 280 µg/mL
COc1cc(Nc2nccc(-c3cnn4nc(OC)ccc34)n2)cc(C(F)(F)F)c1 | NCI-N87 | ATP luminescence | – | 640 nM
C#C[C@@]1(O)[C@@H](COP(=O)(O)OC[C@H]2O[C@@H](n3cc(F)c(=O)[nH]c3=O)C[C@@H]2O)O[C@@H](n2ccc(N)nc2=O)[C@@H]1O | FM3A/0 | MTT | 72 h | 2.2 nM
Cc1cnc(-c2ccc(-c3ccc(NC(=O)Nc4c(F)cc(F)cc4F)cc3F)c3c2C(=O)NC3)[nH]1 | Kasumi 1 | – | – | 22 nM
N[C@@H](CC(=O)N1CCN(C(c2ccc(F)cc2)c2ccc(F)cc2)CC1)C(=O)N1Cc2ccccc2C1 | Kasumi 1 | ATP luminescence | 48 h | 40800 nM
C[C@@H]1CCO[C@H]2Cn3cc(C(=O)NCc4ccc(F)cc4F)c(=O)c(O)c3C(=O)N12 | COS-7 | ATP luminescence | – | 360000 nM
CC1=C(O)C(=O)C=C2C1=CC=C1[C@@]2(C)CC[C@@]2(C)[C@@H]3C[C@](C)(C(=O)OCCCCCO)CC[C@]3(C)CC[C@]12C | MGC-803 | MTT | 48 h | 320 nM
CCOC(=O)c1[nH]c(Br)c(-c2ccc(SC)cc2)c1Br | MDA-MB-435 | SRB | – | 626 nM
CC1=C(O)C(=O)C=C2C1=CC=C1[C@@]2(C)CC[C@@]2(C)[C@@H]3C[C@](C)(C(=O)OCCCCCCCCO)CC[C@]3(C)CC[C@]12C | MGC-803 | MTT | 48 h | 380 nM
Cc1ccc(-c2ccc(O)cc2)c(C(=C2C=CC(=O)C=C2)c2ccc(O)cc2)c1C#Cc1ccc(O)cc1 | MGC-803 | MTT | 48 h | 15000 nM
CC(C)n1c(/C=C/C(O)CC(O)CC(=O)O)c(-c2ccc(F)cc2)c2ccccc21 (stereo not drawn) | SW480 | SRB | 72 h | 4.24 µg/mL
CC(C)[C@H](N)C(=O)N1CCC[C@H]1B(O)O | Kasumi 1 | ATP luminescence | 48 h | > 60000 nM
O=C(Nc1ccc(Cl)cc1)c1ccc([N+](=O)[O-])o1 | NCI-H2030 | resazurin | 96 h | 1120 nM
CC1=C(O)C(=O)C=C2C1=CC=C1[C@@]2(C)CC[C@@]2(C)[C@@H]3C[C@](C)(C(=O)OCCCCCCCO)CC[C@]3(C)CC[C@]12C | MGC-803 | MTT | 48 h | 400 nM
O=c1[nH]cc(F)c(=O)[nH]1 | MGC-803 | MTT | 48 h | 39000 nM
CC1=C(O)C(=O)C=C2C1=CC=C1[C@@]2(C)CC[C@@]2(C)[C@@H]3C[C@](C)(C(=O)OCCCCO)CC[C@]3(C)CC[C@]12C | MGC-803 | MTT | 48 h | 270 nM
CC(=O)O[C@@]12CO[C@@H]1C[C@H](O)[C@@]1(C)C(=O)[C@H](O)C3=C(C)[C@@H](OC(=O)[C@H](O)[C@@H](NC(=O)OC(C)(C)C)c4ccccc4)C[C@@](O)([C@@H](OC(=O)c4ccccc4)[C@H]21)C3(C)C | 143B | resazurin | 72 h | 2.9 nM
CC1=C(O)C(=O)C=C2C1=CC=C1[C@@]2(C)CC[C@@]2(C)[C@@H]3C[C@](C)(C(=O)OCCCO)CC[C@]3(C)CC[C@]12C | MGC-803 | MTT | 48 h | 290 nM
CCc1c2c(nc3ccc(O)cc13)-c1cc3c(c(=O)n1C2)COC(=O)[C@]3(O)CC | COS-7 | ATP luminescence | – | 131000 nM
